Assay results of several laboratories.
Protocols differ between the studies behind these lines.
CA2: Carbonic anhydrase 2 (CA2, Homo sapiens, UniProt P00918)
Neuronal acetylcholine receptor; alpha9/alpha10: Neuronal acetylcholine receptor; alpha9/alpha10 (Homo sapiens, UniProt Q9GZZ6+Q9UGM1)

SMILES	target	test	setting	endpoint	value
COc1ccc(S(=O)(=O)Oc2ccccc2C=NNC(=O)c2ccc(F)cc2)cc1	CA2	enzyme activity, inhibitor, absorbance		IC50	0.156 µM
COc1ccc2c3c([nH]c2c1)CCN(C)CC3	Neuronal acetylcholine receptor; alpha9/alpha10	ion current, antagonist, two-electrode voltage clamp	oocytes	IC50	3 µM
CC[N+]1(CC)CCN(c2ccc(NC(=O)c3cccc(C)n3)cc2)CC1	Neuronal acetylcholine receptor; alpha9/alpha10	ion current, agonist, two-electrode voltage clamp	oocytes	EC50	0.83 µM
COc1ccc2[nH]c3c(c2c1)CCN(C)CC3	Neuronal acetylcholine receptor; alpha9/alpha10	ion current, antagonist, two-electrode voltage clamp	oocytes	IC50	3.2 µM
CNC(=O)c1ccc(-c2cnn3ccc(C(=O)N(C)c4ccc(Cl)c(C(=O)O)c4)cc23)cc1	STE20-like serine/threonine-protein kinase (SLK, Homo sapiens, UniProt Q9H2G2)	enzyme activity, inhibitor		IC50	> 30 µM
CCCNC(=O)c1ccc(N2CC[N+](CC)(CC)CC2)cc1	Neuronal acetylcholine receptor; alpha9/alpha10	ion current, agonist, two-electrode voltage clamp	oocytes	EC50	11 µM
COC(=O)c1cc(N(C)C(=O)c2ccn3ncc(-c4ccc(C(=O)O)cc4)c3c2)ccc1Cl	cAMP-dependent protein kinase catalytic subunit alpha (PRKACA, Homo sapiens, UniProt P17612)	enzyme activity, inhibitor		IC50	> 30 µM
COc1ccc(S(=O)(=O)Oc2ccc(C=NNC(=O)c3ccc(F)cc3)cc2)cc1	CA2	enzyme activity, inhibitor, absorbance		IC50	0.0974 µM
CNC(=O)c1ccc(-c2cnn3ccc(C(=O)N(C)c4ccc(Cl)c(C(=O)OC)c4)cc23)cc1	Receptor tyrosine-protein kinase erbB-2 (ERBB2, Homo sapiens, UniProt P04626)	enzyme activity, inhibitor		IC50	> 30 µM
COc1ccc(S(=O)(=O)Oc2cccc(C=NNC(=O)c3ccc(F)cc3)c2)cc1	CA2	enzyme activity, inhibitor, absorbance		IC50	0.139 µM
